Laboratory results from ChEMBL document CHEMBL1129436, “Novel peptidyl alpha-keto amide inhibitors of calpains and other cysteine proteases” (J Med Chem, 1996).

How the values were obtained:
[1] = biological target: T1, Calpain-1 catalytic subunit (Homo sapiens, UniProt P07384); experiment: Inhibition of the cysteine protease human Calpain 1
T1 sequence (P07384 whole entry): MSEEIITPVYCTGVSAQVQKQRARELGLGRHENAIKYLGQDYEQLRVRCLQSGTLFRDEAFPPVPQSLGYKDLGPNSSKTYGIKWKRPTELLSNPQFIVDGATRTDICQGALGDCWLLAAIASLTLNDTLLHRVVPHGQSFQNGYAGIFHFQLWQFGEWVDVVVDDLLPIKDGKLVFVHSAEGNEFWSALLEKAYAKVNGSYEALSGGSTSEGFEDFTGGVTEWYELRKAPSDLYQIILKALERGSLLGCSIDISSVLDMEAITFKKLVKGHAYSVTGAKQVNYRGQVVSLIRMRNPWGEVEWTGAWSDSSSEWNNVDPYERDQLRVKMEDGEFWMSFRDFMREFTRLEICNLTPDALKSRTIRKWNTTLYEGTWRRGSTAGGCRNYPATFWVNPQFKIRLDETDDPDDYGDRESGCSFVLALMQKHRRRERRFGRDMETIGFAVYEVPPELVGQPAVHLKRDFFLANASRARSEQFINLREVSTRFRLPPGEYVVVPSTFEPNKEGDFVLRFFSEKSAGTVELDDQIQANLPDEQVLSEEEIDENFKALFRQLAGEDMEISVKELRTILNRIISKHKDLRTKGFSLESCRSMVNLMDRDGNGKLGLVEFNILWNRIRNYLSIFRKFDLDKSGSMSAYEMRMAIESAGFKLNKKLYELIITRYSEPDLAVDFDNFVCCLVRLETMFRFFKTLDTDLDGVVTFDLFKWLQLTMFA
Method in brief: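 Calpain assay in 25 mM Tris, pH 8.0, with 10 mM CaCl₂ and 5% DMSO. […] hydrolysis was read as initial velocity (t = 30-60 s) after a 30 s delay, at room temperature. Five or more inhibitor concentrations (not above 2 × K_obs) were used at two fixed substrate levels. Ki came from Dixon plots (1/v vs I) averaged over triplicates.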

Cathepsin B [2] = biological target: Cathepsin B (Bos taurus, UniProt P07688); experiment: Inhibition of bovine cathepsin B
Method in brief: (§1)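 Bovine or human cathepsin B, assayed in 20 mM sodium acetate, pH 5.2, with 0.5 mM dithiothreitol and 2% DMSO. The two enzyme sources were used interchangeably. Ki was taken from Dixon plots, with triplicate assays plotted as 1/v versus inhibitor concentration.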

Cathepsin B [3] = biological target: Cathepsin B (Homo sapiens, UniProt P07858); experiment: Inhibition of human cathepsin B; method in brief: as §1
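Wherever IC is given: measured as membrane permeability of platelets.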

Structure (SMILES)	Ki [1] [nM]	Ki (Cathepsin B [2]) [nM]	Ki (Cathepsin B [3]) [nM]	IC (Rattus norvegicus) [µM]
CCNC(=O)C(=O)C(CC)NC(=O)C(CC(C)C)NC(=O)c1nccc2ccccc12 (configuration not stated)	350	220		
CC(C)CC(NC(=O)OCc1ccccc1)C(=O)NC(Cc1ccccc1)C(=O)C(=O)NCC(O)c1ccc(OCc2ccccc2)c(OCc2ccccc2)c1 (configuration not stated)	480	20000		
CCC(NC(=O)C(CC(C)C)NC(=O)OCc1ccccc1)C(=O)C(=O)NCc1nc2c(c(=O)n(C)c(=O)n2C)n1C (configuration not stated)	32000	1700		
CCC(NC(=O)C(CC(C)C)NC(=O)OCc1ccccc1)C(=O)C(=O)NCC(O)c1cc(OC)c(OC)c(OC)c1 (configuration not stated)	380	220		
CCC(NC(=O)C(CC(C)C)NC(=O)OCc1ccccc1)C(=O)C(=O)NCC(O)c1cccc(C(F)(F)F)c1 (configuration not stated)	350	110		
CCNC(=O)C(=O)C(CC)NC(=O)C(CC(C)C)NC(=O)C(c1ccccc1)c1ccccc1 (configuration not stated)	5000	550		
CCC(NC(=O)C(CC(C)C)NC(=O)OCc1ccccc1)C(=O)C(=O)NC (configuration not stated)	280	330		
CNC(=O)C(=O)C(Cc1ccccc1)NC(=O)C(CC(C)C)NC(=O)OCc1ccccc1 (configuration not stated)	350	570		
CC(C)CC(NC(=O)OCc1ccccc1)C(=O)NC(Cc1ccccc1)C(=O)C(=O)NCCNC(=O)CCCC[C@@H]1SC[C@@H]2NC(=O)N[C@@H]21 (some centres not stated)	220	230		
CCC(NC(=O)C(CC(C)C)NC(=O)OCc1ccccc1)C(=O)C(=O)NCC(O)c1cccc2ccccc12 (configuration not stated)	120	63		
CC(C)CC(NC(=O)OCc1ccccc1)C(=O)NC(Cc1ccccc1)C(=O)C(=O)NCC(O)c1cccc(C(F)(F)F)c1 (configuration not stated)	460	140		
CC(C)CC(NC(=O)OCc1ccccc1)C(=O)NC(Cc1ccccc1)C(=O)C(=O)NCC(O)c1cccc(Oc2cccc(C(F)(F)F)c2)c1 (configuration not stated)	180	120		
CCC(NC(=O)C(CC(C)C)NC(=O)OCc1ccccc1)C(=O)C(=O)NCC(O)c1ccc(Oc2ccccc2)cc1 (configuration not stated)	100	210		
CCNC(=O)C(=O)C(CC)NC(=O)C(CC(C)C)NC(=O)Cc1cccc2ccccc12 (configuration not stated)	300		350	
CCC(NC(=O)C(CC(C)C)NC(=O)OCc1ccccc1)C(=O)C(=O)NCc1ccc2ccccc2n1 (configuration not stated)	130	450		
CC(C)CC(NC(=O)OCc1ccccc1)C(=O)NC(Cc1ccccc1)C(=O)C(=O)NCC(O)c1ccc(N(C)C)cc1 (configuration not stated)	620	310		
CCC(NC(=O)C(CC(C)C)NC(=O)OCc1ccccc1)C(=O)C(=O)NCCc1ccccc1OC (configuration not stated)	130		630	
CCNC(=O)C(=O)C(CC)NC(=O)C(CC(C)C)NC(=O)c1cnccn1 (configuration not stated)	1400	350		
CC(C)CC(NC(=O)OCc1ccccc1)C(=O)NC(Cc1ccccc1)C(=O)C(=O)NCCCN1CCCc2ccccc21 (configuration not stated)	380	140		
CC(C)CC(NC(=O)C(c1ccccc1)c1ccccc1)C(=O)NC(Cc1ccccc1)C(=O)C(=O)NCC(O)c1ccccc1 (configuration not stated)	10000	240		
CC(C)CC(NC(=O)OCc1ccccc1)C(=O)NC(Cc1ccccc1)C(=O)C(=O)NCC(O)c1cccc(Oc2ccccc2)c1 (configuration not stated)	600	640		
CCC(NC(=O)C(CC(C)C)NC(=O)OCc1ccccc1)C(=O)C(=O)NCCCN1CCCc2ccccc21 (configuration not stated)	370	94		
CCC(NC(=O)C(CC(C)C)NC(=O)OCc1ccccc1)C(=O)C(=O)NCCc1ccc(OC)cc1 (configuration not stated)	120		440	
CC(C)CC(NC(=O)OCc1ccccc1)C(=O)NC(Cc1ccccc1)C(=O)C(=O)NCC(O)c1c(F)c(F)c(F)c(F)c1F (configuration not stated)	700	210		
CCC(NC(=O)C(CC(C)C)NC(=O)C(c1ccccc1)c1ccccc1)C(=O)C(=O)NCCCN1CCOCC1 (configuration not stated)	800		2300	
CCCC(NC(=O)C(CC(C)C)NC(=O)OCc1ccccc1)C(=O)C(=O)NCc1ccccn1 (configuration not stated)	19		750	
CCC(NC(=O)C(CC(C)C)NC(=O)OCc1ccccc1)C(=O)C(=O)NCC(O)c1ccc(OCc2ccccc2)cc1 (configuration not stated)	80	110		
CCC(NC(=O)C(CC(C)C)NC(=O)OCc1ccccc1)C(=O)C(=O)NCCNC(=O)CCCC[C@@H]1SC[C@@H]2NC(=O)N[C@@H]21 (some centres not stated)	650	660		
CCC(NC(=O)C(CC(C)C)NC(=O)C(c1ccccc1)c1ccccc1)C(=O)C(=O)NCc1ccccn1 (configuration not stated)				88
